Source: PubChem BioAssay
APP 5'UTR act = APP 5'UTR luciferase reporter activation; SH-SY5Y APP 5'UTR luciferase reporter, luminescence; zero percent = DMSO vehicle wells; activation, % at 2 µM; 190,000 compounds, 1% hits;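 active = activation above a set limit, based on mean plus 3 SD of controls, cut at about 140% in these data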
FLuc inh counter = Photinus pyralis luciferase inhibition counter-screen; P08659; ATPLite firefly luciferase biochemical luminescence, 10 min; inhibition, % at 10 µM; 200,000 compounds, 1.5% hits; AID 1006;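 active = inhibition above about 50% when tested at 10 µM, limit read from the data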
Rad51 HR inh = blocks human Rad51 in homologous recombination; Q06609; hRad51 DNA strand exchange, fluorescence dequenching; inhibition, % at 10 µM; 200,000 compounds, 0.085% hits; AID 1385;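 active = inhibition above 40% at the single screening dose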;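 also: 0% = DMSO control wells and 100% = blanks with heterologous ssDNA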
Target sequence (Q06609 whole entry, looked up): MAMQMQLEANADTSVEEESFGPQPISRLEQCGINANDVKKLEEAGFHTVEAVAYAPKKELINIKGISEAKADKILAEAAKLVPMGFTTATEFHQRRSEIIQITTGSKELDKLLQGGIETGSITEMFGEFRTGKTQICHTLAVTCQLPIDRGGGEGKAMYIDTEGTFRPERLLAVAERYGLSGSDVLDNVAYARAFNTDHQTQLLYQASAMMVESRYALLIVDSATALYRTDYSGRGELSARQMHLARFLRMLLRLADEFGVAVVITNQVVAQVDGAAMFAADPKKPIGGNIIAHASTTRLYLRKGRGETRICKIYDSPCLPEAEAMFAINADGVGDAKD
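Test system – preformed human Rad51 ssDNA filaments · Reagent – Donor/quencher-labelled 47-bp dsDNA substrate · Incubation – 37 °C 15-min filament assembly, 30-min compound preincubation, 15-min exchange · Signal – FRET fluorescence dequenching, excitation 485 nm, emission 520 nm · Read-out – percent inhibition from fluorescence, normalised to plate control and blank means · Benchmarks – plate control and blank wells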
FLuc act counter = firefly luciferase counter-screen for stimulation assays | P08659 | ATPlite luciferase biochemical, luminescence, 10 min; 0 = ATP-free wells, 1 = DMSO control | activation factor at 10 µM | 200,000 tested, under 10 active | AID 1027;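 active = luciferase activation factor, scaled between plate controls, of at least 2 with compound at 10 µM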
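Assay system: Luciferase/luciferin reagent mix; Medium: PBS as buffer for the ATP substrate; Dosing: test compounds dosed from 2 mM stocks in 100% DMSO; Times: 10 min, room temperature; Signal: luminescence from luciferase reaction; Read-out: luciferase activation; Controls: No-ATP low control, compound-free enzyme-plus-ATP high control.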
STAT1 act = activators of IFN-gamma induced STAT1 signaling | NIH 3T3 STAT1-luciferase reporter, luminescence; 100% = IFN-gamma alone, no compound | activation (% of control), % at 5.5 µM | 200,000 compounds, 2.6% hits;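 active = activation above the screen-wide mean activation plus 3 SD, cut at about 130% in these data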;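 also: raw ratio to IFN-gamma control signal so 100% means no change and 0% no light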
NF-kB neuron act = raises NF-kB expression in human neuronal cells; NF-kB reporter expression; hits give high values; fold change at 12.5 µM; 190,000 compounds, 1.6% hits; AID 1239; in the data active = fold change above about 3.3
* hit, by the source's call. Most compounds without a hit are left out; they make up all but 3.9% or so of the library.

Results for CC(=O)N1CCC(N(CCN2CCOCC2)C(=S)Nc2c(C)cccc2C)CC1 ?
APP 5'UTR act: 1; FLuc inh counter: -6; Rad51 HR inh: 6; FLuc act counter: 1.1; STAT1 act: 98; NF-kB neuron act: 1.2

Results for CCc1ccc(OCc2cnc(Cl)s2)cc1 ?
APP 5'UTR act: 6; FLuc inh counter: 10; Rad51 HR inh: -4; FLuc act counter: 0.9; STAT1 act: 131*; NF-kB neuron act: 1.5

What do the screens show for `COCCNC(=O)c1cc(-c2cccc(OC)c2)on1`?
APP 5'UTR act: 57; FLuc inh counter: 20; Rad51 HR inh: -3; FLuc act counter: 0.8; STAT1 act: 115; NF-kB neuron act: 3.2

What do the screens show for `COc1cc(/C=N/NC(=O)Cc2csc(N3CCOCC3)n2)cc(OC)c1O`?
APP 5'UTR act: 21; FLuc inh counter: 60*; Rad51 HR inh: -11; FLuc act counter: 0.4; STAT1 act: 103; NF-kB neuron act: 1.1

What do the screens show for `O=C(N/N=C/c1ccc[nH]1)c1ccc(Cl)cc1`?
APP 5'UTR act: 6; FLuc inh counter: 57*; Rad51 HR inh: 1; FLuc act counter: 0.4; STAT1 act: 108; NF-kB neuron act: 2.2

Results for Cc1sc(N)c(C(=O)c2ccccc2)c1C ?
APP 5'UTR act: -7; FLuc inh counter: -4; Rad51 HR inh: 4; FLuc act counter: 1; STAT1 act: 100; NF-kB neuron act: 1.2

How did COc1cccc(N=c2oc3ccccc3cc2-c2nc3ccccc3[nH]2)c1 do in these assays?
APP 5'UTR act: 132; FLuc inh counter: 25; Rad51 HR inh: 0; FLuc act counter: 0.7; STAT1 act: 147*; NF-kB neuron act: 3.5*

How did Cc1c(/C=N/NC(=O)c2sc3ccccc3c2Cl)cnn1C do in these assays?
APP 5'UTR act: -5; FLuc inh counter: 7; Rad51 HR inh: 7; FLuc act counter: 0.9; STAT1 act: 109; NF-kB neuron act: 0.98

How did c1cn2cc(-c3ccc4c(c3)OCO4)nc2s1 do in these assays?
APP 5'UTR act: 149*; FLuc inh counter: 78*; Rad51 HR inh: 3; FLuc act counter: 0.2; STAT1 act: 141*; NF-kB neuron act: 6.1*

Results for O=C(O)CSc1nnc(-c2ccc3c(c2)OCO3)o1 ?
APP 5'UTR act: 17; FLuc inh counter: 7; FLuc act counter: 0.9; STAT1 act: 98; NF-kB neuron act: 1.2

How did COc1ccc(/C=N/NC(=O)CCn2c3ccccc3c3ccccc32)cc1OC do in these assays?
APP 5'UTR act: -3; FLuc inh counter: 3; FLuc act counter: 1; STAT1 act: 98; NF-kB neuron act: 1.3

Results for O=C(OCc1cc([N+](=O)[O-])cc2c1OCOC2)c1ccc2ccccc2n1 ?
APP 5'UTR act: -6; FLuc inh counter: -6; Rad51 HR inh: 1; FLuc act counter: 1.1; STAT1 act: 102; NF-kB neuron act: 1.2

How did CCc1ccc(NC(=O)C(=O)NCC2CCCO2)cc1 (stereo not drawn) do in these assays?
APP 5'UTR act: 114; FLuc inh counter: 31; Rad51 HR inh: -13; FLuc act counter: 0.7; STAT1 act: 131*; NF-kB neuron act: 2.5

What do the screens show for `Cc1[nH]n(-c2ccccc2)c(=O)c1/C=N\NC(=O)C1COc2ccccc2O1` (stereo not drawn)?
APP 5'UTR act: -16; FLuc inh counter: 93*; Rad51 HR inh: -1; FLuc act counter: 0.1; STAT1 act: 92; NF-kB neuron act: 1.1

How did Cc1ccc2nc(NC(=S)NC(=O)c3cccs3)sc2c1 do in these assays?
APP 5'UTR act: 243*; FLuc inh counter: 90*; Rad51 HR inh: -2; FLuc act counter: 0.1; STAT1 act: 121; NF-kB neuron act: 5.5*

How did c1ccc(CN=C2NN=C(c3ccccc3)CS2)cc1 do in these assays?
APP 5'UTR act: 19; FLuc inh counter: 40; Rad51 HR inh: 7; FLuc act counter: 0.6; STAT1 act: 138*; NF-kB neuron act: 1.9

What do the screens show for `O=C(Nc1nccs1)c1cc2c(s1)-c1ccccc1OC2`?
APP 5'UTR act: 96; FLuc inh counter: 12; FLuc act counter: 0.9; STAT1 act: 146*; NF-kB neuron act: 2.3

How did CNC(=S)N/N=C/C1=CCC2CC1C2(C)C (stereo not drawn) do in these assays?
APP 5'UTR act: -20; FLuc inh counter: 62*; Rad51 HR inh: 22; FLuc act counter: 0.4; STAT1 act: 98; NF-kB neuron act: 1.1

What do the screens show for `CN(C)CCNC(=O)/C=C/c1cn(-c2ccccc2)nc1-c1cc2ccccc2oc1=O`?
APP 5'UTR act: -19; FLuc inh counter: 0; Rad51 HR inh: 25; FLuc act counter: 1; STAT1 act: 109; NF-kB neuron act: 0.76

Results for CCOc1ccc(C(=O)NCc2cccs2)cc1 ?
FLuc inh counter: 13; Rad51 HR inh: 2; FLuc act counter: 0.9; STAT1 act: 100; NF-kB neuron act: 1.7

Results for Cc1ccccc1-c1nnc(SCc2ccccc2)o1 ?
APP 5'UTR act: 44; FLuc inh counter: 6; Rad51 HR inh: -4; FLuc act counter: 0.9; STAT1 act: 132*; NF-kB neuron act: 2.9

How did O=C(CSc1nnc2ccccn12)N1CCc2ccccc2C1 do in these assays?
APP 5'UTR act: 26; FLuc inh counter: -5; Rad51 HR inh: 6; FLuc act counter: 1.1; STAT1 act: 115; NF-kB neuron act: 2

How did CC1(N(O)C=C2C=CC(=O)C=C2)CCCCC1=O (stereo not drawn) do in these assays?
Rad51 HR inh: -13

Results for CC(C)N=C1NN=C(c2ccc(F)cc2)CS1 ?
APP 5'UTR act: 136*; FLuc inh counter: 58*; Rad51 HR inh: 13; FLuc act counter: 0.4; STAT1 act: 102; NF-kB neuron act: 3.5*

What do the screens show for `COc1ccc(/C=N/Nc2nncc3ccccc23)c(OC)c1`?
APP 5'UTR act: 59; FLuc inh counter: 36; FLuc act counter: 0.6; STAT1 act: 147*; NF-kB neuron act: 2.6

Results for CC(=O)N/N=C/c1c(C)[nH]n(-c2ccccc2)c1=O ?
APP 5'UTR act: 4; FLuc inh counter: 4; Rad51 HR inh: 1; FLuc act counter: 1; STAT1 act: 98; NF-kB neuron act: 3.2

Results for COCc1cc(C(C)=O)ccc1OCC(=O)Nc1ccc(NC(C)=O)cc1 ?
APP 5'UTR act: 16; FLuc inh counter: -2; FLuc act counter: 1; STAT1 act: 96

Results for Cc1ccc(C(=O)Nc2cc(C)c(OCC(=O)N3CCOCC3)c(C)c2)cc1 ?
APP 5'UTR act: 48; FLuc inh counter: 88*; Rad51 HR inh: 0; FLuc act counter: 0.1; STAT1 act: 100; NF-kB neuron act: 2.1

Results for CCOc1ccc(-c2cn3ccccc3n2)cc1[N+](=O)[O-] ?
APP 5'UTR act: 70; FLuc inh counter: 78*; Rad51 HR inh: -1; FLuc act counter: 0.2; STAT1 act: 127; NF-kB neuron act: 1.1

How did CCc1ccc(NC(=O)c2cc(-c3ccco3)on2)cc1 do in these assays?
APP 5'UTR act: -6; FLuc inh counter: 24; Rad51 HR inh: -4; FLuc act counter: 0.8; STAT1 act: 130*; NF-kB neuron act: 2.6
